From ChEMBL document CHEMBL2401736, “HCV NS5A replication complex inhibitors. Part 5: discovery of potent and pan-genotypic glycinamide cap derivatives” (Bioorg Med Chem Lett, 2013)

Tests used:
[1] = Dissociation constant, pKa of the compound in MeOH/H2O at pH 2 to 11; assay type: physicochemical
Procedure, shortened: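 pKa found by potentiometric titration over pH 2–11 in varying MeOH/H2O mixtures.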

Hepatitis C virus [2] = assay: Antiviral activity against Hepatitis C virus genotype 1b by FRET assay; assay type: functional, organism-based, Hepacivirus hominis
Procedure, shortened: (§1)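 EC50 values are means of at least two experiments, with at most threefold variation between them.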

Hepatitis C virus [3] = assay: Antiviral activity against Hepatitis C virus genotype 1a by ELISA; assay type: functional, organism-based, Hepacivirus hominis, subtype 1a; procedure, shortened: as §1
[4] = Permeability of the compound across human Caco2 cells; assay type: ADME, cell-based; details: Caco-2, read-out: permeability
[5] = Metabolic stability in rat liver microsomes assessed as compound remaining after 10 mins; assay type: ADME, Microsome; details: read-out: Stability
Procedure, shortened: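 Compound incubated with rat liver microsomes for 10 min; read-out is the percentage of parent remaining.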

[6] = Clearance in rat at 2 mg/kg, iv after 4 hrs; assay type: ADME, organism-based; design: dose 2 mg/kg, route intravenous; details: in vivo
Procedure, shortened: (§2)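 Rat 4 h PK screen: 2 mg/kg IV and 5 mg/kg PO, each dose as its line states. Plasma sampled 5 times (0.17, 0.5, 1, 2 and 4 h); n = 2 rats.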

[7] = AUC (0 to 4 hrs) in rat at 2 mg/kg, iv; assay type: ADME, organism-based; design: time < 4 hr, dose 2 mg/kg, route intravenous; details: plasma; procedure, shortened: as §2
[8] = (§3) AUC (0 to 4 hrs) in rat at 5 mg/kg, po; assay type: ADME, organism-based, Plasma; design: time < 4 hr, dose 5 mg/kg, route oral; details: plasma; procedure, shortened: as §2
[9] = test system: Bovine viral diarrhea virus 1; assay: Antiviral activity against Bovine viral diarrhea virus by luciferase assay; assay type: functional, organism-based; procedure, shortened: as §1
Rattus norvegicus = assay: as §3; assay type: ADME, organism-based, Plasma; design: time < 4 hr, dose 5 mg/kg, route oral; details: in vivo, 4 h, BLD = below limit of detection; procedure, shortened: as §2
Hepatitis C virus [10] = assay: Antiviral activity against Hepatitis C virus genotype 5a; assay type: functional, organism-based, Hepacivirus hominis
Hepatitis C virus [11] = assay: Antiviral activity against Hepatitis C virus genotype 3a YH; assay type: functional, organism-based, Hepacivirus hominis; details: subtype 3a YH
Hepatitis C virus [12] = assay: Antiviral activity against Hepatitis C virus genotype 4a; assay type: functional, organism-based, Hepacivirus hominis
Hepatitis C virus [13] = assay: Antiviral activity against Hepatitis C virus genotype 3a; assay type: functional, organism-based, Hepacivirus hominis
Hepatitis C virus [14] = assay: Antiviral activity against Hepatitis C virus genotype 2a NIH; assay type: functional, organism-based, Hepacivirus hominis; details: subtype 2a NIH
Hepatitis C virus [15] = assay: Ratio of EC50 for Hepatitis C virus genotype 1b harboring NS5A L31V/Y93H double mutant to EC50 for Hepatitis C virus genotype 1b; assay type: functional, Hepacivirus hominis
Hepatitis C virus [16] = assay: Antiviral activity against Hepatitis C virus genotype 1b harboring NS5A L31V/Y93H double mutant by FRET assay; assay type: functional, organism-based, Hepacivirus hominis
[17] = Bovine viral diarrhea virus isolates and strains

Row | SMILES | pKa [1] | EC50 (Hepatitis C virus [2]; Hepatitis C virus, genotype 1b) [nM] | EC50 (Hepatitis C virus [3]; Hepatitis C virus, subtype 1a) [nM] | EC50 [9, 17] [µM] | EC50 (Hepatitis C virus [10]) [nM] | EC50 (Hepatitis C virus [11]) [nM] | EC50 (Hepatitis C virus [12]) [nM] | EC50 (Hepatitis C virus [13]) [nM] | EC50 (Hepatitis C virus [14]) [nM] | other results
1 | O=C1CN(C(C(=O)N2CCC[C@H]2C(=O)Nc2ccc(C#Cc3ccc(NC(=O)[C@@H]4CCCN4C(=O)C(c4ccccc4)N4CCNC(=O)C4)cc3)cc2)c2ccccc2)CCN1 (stereo partly specified) | 2.5 | < 4.6 | 388 |  |  |  |  |  |  | 
2 | CC(=O)N[C@H](C(=O)N1CCC[C@H]1C(=O)Nc1ccc(C#Cc2ccc(NC(=O)[C@@H]3CCCN3C(=O)[C@@H](NC(C)=O)c3ccccc3)cc2)cc1)c1ccccc1 |  | 0.005 | 24 | > 10 |  |  |  |  |  | Papp [4]: < 1.5 ×10⁻⁶ cm/s; remaining at 10 min [5]: 100%; clearance [6]: 13.3 mL/min/kg; AUC(0-t) at 4 h [7]: 2.11 µM·h; AUC(0-t) at 4 h [8]: 0.093 µM·h
3 | CN1CCN(C(C(=O)N2CCC[C@H]2C(=O)Nc2ccc(C#Cc3ccc(NC(=O)[C@@H]4CCCN4C(=O)C(c4ccccc4)N4CCN(C)CC4)cc3)cc2)c2ccccc2)CC1 (stereo in doubt; 5i.1) |  |  |  |  |  |  |  |  |  | Papp [4]: < 1.5 ×10⁻⁶ cm/s; remaining at 10 min [5]: 100%; AUC (Rattus norvegicus): BLD; EC50 [9]: > 3.33 µM; EC50 (Hepatitis C virus [2]): 0.152 nM; EC50 (Hepatitis C virus [3]): < 4.6 nM
4 | O=C(Nc1ccc(/C=C/c2ccc(NC(=O)[C@@H]3CCCN3C(=O)Cc3ccccc3)cc2)cc1)[C@@H]1CCCN1C(=O)Cc1ccccc1 |  | 0.086 | > 10000 | > 10 | < 0.23 | > 3000 | 0.16 | 0.3 | 260 | 
5 | O=C(Nc1ccc(C#Cc2ccc(NC(=O)[C@@H]3CCCN3C(=O)C(c3ccccc3)N3CCC(O)CC3)cc2)cc1)[C@@H]1CCCN1C(=O)C(c1ccccc1)N1CCC(O)CC1 (stereo in doubt; 5g.1) | 6.8 |  |  |  | 0.017 | 5.4 | 0.042 | 0.037 | 0.083 | Ratio EC50 (Hepatitis C virus [15]): >90; EC50 (Hepatitis C virus [16]): 12 nM; EC50 [9]: 6.98 µM; EC50 (Hepatitis C virus [2]): < 0.13 nM; EC50 (Hepatitis C virus [3]): 0.82 nM
6 | O=C(Nc1ccc(C#Cc2ccc(NC(=O)[C@@H]3CCCN3C(=O)[C@@H](c3ccccc3)N3CCCC3)cc2)cc1)[C@@H]1CCCN1C(=O)[C@@H](c1ccccc1)N1CCCC1 | 8.1 | < 4.6 | 19 | 1.38 |  |  |  |  |  | 
7 | COC(=O)N[C@@H](C(=O)N1CCC[C@H]1C(=O)Nc1ccc(C#Cc2ccc(NC(=O)[C@@H]3CCCN3C(=O)[C@H](NC(=O)OC)c3ccccc3)cc2)cc1)c1ccccc1 |  | 0.013 | 26 | > 10 |  |  |  |  |  | EC50 (Hepatitis C virus [16]): 382 nM
8 | COc1cccc2c(C(=O)N3CCC[C@H]3C(=O)Nc3ccc(/C=C/c4ccc(NC(=O)[C@@H]5CCCN5C(=O)c5nc(Cl)cc6c(OC)cccc56)cc4)cc3)nc(Cl)cc12 |  | 7.1 | 19 | > 10 | 3 | 74.9 | > 10000 | 3.2 | 14 | 
9 | O=C(Nc1ccc(C#Cc2ccc(NC(=O)[C@@H]3CCCN3C(=O)[C@@H](c3ccccc3)N3CCOCC3)cc2)cc1)[C@@H]1CCCN1C(=O)[C@@H](c1ccccc1)N1CCOCC1 | 4.6 | < 4.6 | 125 | > 10 |  |  |  |  |  | 
